From ChEMBL document CHEMBL3992505, “Optimization of substituted imidazobenzodiazepines as novel asthma treatments” (Eur J Med Chem, 2017)
Activity calls are given as the source filed them. The calls are words filed in the database; no cut-off is given here.

Tests used:
Mus musculus [1] = assay: Neurotoxicity in Swiss Webster mouse assessed as induction of senorimotor impairment at 40 mg/kg, ip administered 10 mins prior to testing and measured for 3 mins at 10 to 60 mins after drug administration by rotarod method; format: toxicity, organism-based; settings: in vivo
In short: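 Swiss Webster mice, pre-trained at 15 rpm until they held on for 3 min at three consecutive sessions, were given a single i.p. dose of 40 mg/kg in 10% DMSO/40% propylene glycol/50% PBS. Rotarod at 15 rpm for 3 min at 10, 30 and 60 min after dosing. Falls before 3 min scored as fail, with time of fall recorded. N = 10, mean ± SEM. Vehicle and diazepam 5 mg/kg i.p. controls. Mice rested 2–3 days between doses.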

Blood [2] = assay: Elimination rate constant in mouse blood assessed as (S)-7-Methoxy-N-methyl-9-oxo-11,12,13,13a-tetrahydro-9H-benzo[e]imidazo[5,1-c]pyrrolo[1,2-a][1,4]diazepine-1-carboxamide at 5 mg/kg, ip by LC/MS/MS analysis; format: ADME, organism-based; settings: in vivo
Blood [3] = assay: Tmax in mouse blood assessed as (S)-7-Methoxy-N-methyl-9-oxo-11,12,13,13a-tetrahydro-9H-benzo[e]imidazo[5,1-c]pyrrolo[1,2-a][1,4]diazepine-1-carboxamide at 5 mg/kg, ip by LC/MS/MS analysis; format: ADME, organism-based; settings: in vivo
Liver [4] = assay: Metabolic stability in mouse liver microsomes assessed as compound remaining at 10 uM after 1 hr by LC-MS/MS analysis; format: ADME, microsome
In short: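 Compound stability was measured in human or mouse liver microsomes as percent remaining after 1 h. Data came from two independent experiments, each run in triplicate.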

Blood [5] = assay: Cmax in mouse blood assessed as (S)-7-Methoxy-N-methyl-9-oxo-11,12,13,13a-tetrahydro-9H-benzo[e]imidazo[5,1-c]pyrrolo[1,2-a][1,4]diazepine-1-carboxamide at 5 mg/kg, ip by LC/MS/MS analysis; format: ADME, organism-based; design: dose 5 mg/kg, route intraperitoneal; settings: in vivo
[6] = Elimination rate constant in mouse brain at 5 mg/kg, ip by LC/MS/MS analysis; format: ADME, organism-based
Liver [7] = assay: Half life in mouse liver microsomes at 10 uM by LC-MS/MS analysis; format: ADME, microsome; settings: microsomes, 10 µM
[8] = Cmax in mouse lung at 5 mg/kg, ip by LC/MS/MS analysis; format: ADME, organism-based; design: dose 5 mg/kg, route intraperitoneal
Blood [9] = assay: Drug metabolism in mouse blood assessed as (S)-7-Methoxy-N-methyl-9-oxo-11,12,13,13a-tetrahydro-9H-benzo[e]imidazo[5,1-c]pyrrolo[1,2-a][1,4]diazepine-1-carboxamide formation at 5 mg/kg, ip after 3 mins by LC/MS/MS analysis; format: ADME, organism-based; settings: in vivo, 0.05 h
Blood [10] = assay: Drug metabolism in mouse blood assessed as (S)-7-Methoxy-9-oxo-11,12,13,13a-tetrahydro-9H-benzo[e]imidazo[5,1-c]pyrrolo[1,2-a][1,4]di-azepine-1-carboxylic acid formation at 5 mg/kg, ip by LC/MS/MS analysis; format: ADME, organism-based; settings: in vivo
Mus musculus [11] = assay: Antiasthamatic effect in BALB/c mouse model of ovalbumin-induced asthma assessed as inhibition of airway hyperresponsiveness at 40 mg/kg, ip administered 40 mins as single dose prior to measurement; format: functional, organism-based
[12] = Elimination rate constant in mouse lung at 5 mg/kg, ip by LC/MS/MS analysis; format: ADME, organism-based

In the case of `COc1ccc2c(c1)C(=O)N1CCC[C@H]1c1c(C(=O)N(C)C)ncn1-2`, the Activity (Mus musculus [1]) is reported as “Non-Toxic”, the Kel (Blood [2]) is reported as 0.028 min⁻¹ and the Tmax (Blood [3]) is reported as 40 min. For the same compound, the Stability (Liver [4]) was 82.5%, the Cmax (Blood [5]) was 1176 ng/g and the k el [6] was 0.00112 s⁻¹. For the same compound, the t1/2 (Liver [7]) was 63.3 min, the Cmax [8] was 30 ng/g and the Drug metabolism (Blood [9]) was “Metabolite_Detected”. For the same compound, the Drug metabolism (Blood [10]) was “Metabolite_Notdetected”, the Activity (Mus musculus [11]) was “inactive” and the k el [12] was 0.000983 s⁻¹.
